Measured values reported in article PMC8161485 (ACS Central Science, 2021).
Residue numbers refer to the chain shown, from its start.

Assays:
[1] = system: AML01 primary AML specimen; test: Cell viability of primary AML specimen AML01; format: cell-based; details: Homo sapiens, AML01, read-out: AML01 LC50
How it was run: (§1)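 Primary AML samples came from consenting donors. Live mononuclear cells were isolated on a Ficoll-Paque density gradient and cryopreserved, with 40–70% viability after thawing. Cells were kept at 37 °C, humidified, 5% CO2.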

[2] = system: AML02 primary AML specimen; test: Cell viability of primary AML specimen AML02; format: cell-based; details: Homo sapiens, read-out: AML02 LC50
How it was run: as §1

[3] = system: AML03 primary AML specimen; test: Cell viability of primary AML specimen AML03; format: cell-based; details: Homo sapiens, read-out: AML03 LC50
How it was run: as §1

P450BM3 variant FL#62 = target: T1, P450BM3 variant FL#62 (Priestia megaterium, UniProt P14779, A181T/A185V/A198V/A291V/A83V/E253G/F206C/F82S/F88A/H237Q/L354V/P143S/R256S/S227R/T176I/V79A); test: Heme spin shift binding of MCL to P450 variant FL#62; set-up: species or system Bacillus megaterium
T1 sequence (P14779 1-1049 V79A/F82S/A83V/F88A/P143S/T176I/A181T/A185V/A198V/F206C/S227R/H237Q/E253G/R256S/A291V/L354V): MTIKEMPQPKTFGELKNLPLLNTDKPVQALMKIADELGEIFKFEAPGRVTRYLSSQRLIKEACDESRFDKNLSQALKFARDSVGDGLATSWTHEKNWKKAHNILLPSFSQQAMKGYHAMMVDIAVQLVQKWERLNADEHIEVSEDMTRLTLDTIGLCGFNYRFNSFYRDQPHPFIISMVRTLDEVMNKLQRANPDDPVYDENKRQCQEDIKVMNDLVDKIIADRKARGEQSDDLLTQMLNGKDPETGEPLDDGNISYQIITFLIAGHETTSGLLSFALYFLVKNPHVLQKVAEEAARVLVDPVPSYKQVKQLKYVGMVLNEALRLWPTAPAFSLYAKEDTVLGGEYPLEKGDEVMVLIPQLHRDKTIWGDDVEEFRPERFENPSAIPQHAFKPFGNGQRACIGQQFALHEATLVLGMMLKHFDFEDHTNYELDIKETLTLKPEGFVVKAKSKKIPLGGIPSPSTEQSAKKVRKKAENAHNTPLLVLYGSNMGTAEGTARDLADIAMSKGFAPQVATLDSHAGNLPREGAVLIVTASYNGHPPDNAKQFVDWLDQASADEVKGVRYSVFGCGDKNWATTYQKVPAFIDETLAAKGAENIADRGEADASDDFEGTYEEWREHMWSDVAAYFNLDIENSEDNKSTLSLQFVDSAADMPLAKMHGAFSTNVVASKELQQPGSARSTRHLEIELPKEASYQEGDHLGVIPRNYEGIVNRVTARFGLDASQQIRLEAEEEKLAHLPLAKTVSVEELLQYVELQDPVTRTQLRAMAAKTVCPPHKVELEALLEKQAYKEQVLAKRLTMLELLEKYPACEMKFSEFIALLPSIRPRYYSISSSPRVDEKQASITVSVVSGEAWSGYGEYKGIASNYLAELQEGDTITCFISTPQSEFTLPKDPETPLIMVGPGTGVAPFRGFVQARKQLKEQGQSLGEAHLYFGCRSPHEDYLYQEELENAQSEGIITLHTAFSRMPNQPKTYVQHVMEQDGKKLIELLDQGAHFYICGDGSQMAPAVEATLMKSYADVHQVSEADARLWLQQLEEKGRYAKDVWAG
How it was run: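 Purified P450 (3 μM) in 50 mM potassium phosphate, pH 8.0, titrated with test compound (5–2000 μM) from a 50 mM ethanol stock. A difference spectrum (350–500 nm) was taken at each step. Absorbance change at 390/420 nm (high/low spin) was plotted against concentration, with KD from a nonlinear 1:1 binding fit. At least triplicate, room temperature.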

[4] = target: T2, P450BM3 variant V-H10(R47C,A87I) (Priestia megaterium, UniProt P14779, A181T/A185V/A198V/A291V/E253G/F206C/F88I/H237Q/L354V/P143S/R256S/R48C/S227R/T176I/V79N); test: Heme spin shift binding of MCL to P450 variant V-H10; set-up: species or system Bacillus megaterium
T2 sequence (P14779 1-1049 R48C/V79N/F88I/P143S/T176I/A181T/A185V/A198V/F206C/S227R/H237Q/E253G/R256S/A291V/L354V): T1 sequence (P14779 1-1049 V79A/F82S/A83V/F88A/P143S/T176I/A181T/A185V/A198V/F206C/S227R/H237Q/E253G/R256S/A291V/L354V) with R48C, A79N, S82F, V83A, A88I
How it was run: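 Purified P450 (3 μM) in 50 mM or 1 M potassium phosphate, pH 8.0, titrated with test compound (5–2000 μM) from a 50 mM ethanol stock. Difference spectra (350–500 nm) were recorded at each step. Absorbance change at 390/420 nm (high/low spin) was fitted to a 1:1 binding model for KD. At least triplicate, room temperature.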

AML cells and LSCs = details: MCL vs PTL; cited from earlier work

Structure (SMILES): C=C1C(=O)O[C@H]2[C@H]1CCC(C)=C1CC[C@@](C)(O)[C@@H]12 [MCL, micheliolide]
- CC50 [1]: 18.8 µM
- CC50 [2]: 20.3 µM
- CC50 [3]: 15.7 µM
- Kd (P450BM3 variant FL#62): 61 ± 3 µM
- Kd ([4]; 50 mM KPi pH 8.0, room temperature): 365 ± 53 µM
- Kd ([4]; 1 M KPi buffer (pH 8.0)): 128 µM
- LC50 in vitro relative to PTL (fold higher) (AML cells and LSCs): ~3 fold
